Results collected from several papers.
Each line is one published result; the experiments were not run side by side.
Target: Rho-associated protein kinase 2 (ROCK2, Homo sapiens, UniProt O75116)

Nc1ncc(-c2nc(N3CCOCC3)nc(N3CCOCC3)n2)c(C(F)F)n1 has a remaining binding of 100% (binding; competition with immobilised ligand; 10 µM).
Cc1nn(C)cc1-c1nc2c(N3CCN(Cc4ccc(Cl)cc4)CC3)c(Cl)cnc2[nH]1 has a remaining binding of 35% (binding; competition with immobilised ligand; 1 µM).
COc1ncccc1-c1cnn2ccc(N3CCN(C(=O)OC(C)C)CC3)nc12 gave a remaining binding of 86% (binding; competition with immobilised ligand; 1 µM).
For COc1cc(Nc2ncc(F)c(Nc3ccc4c(n3)NC(=O)C(C)(C)O4)n2)cc(OC)c1OC, the inhibition was 86% (binding; 10 µM).
The inhibition of Cn1cc(-c2cccc(N3CCc4c(sc5c4CC(C)(C)C5)C3=O)c2CO)cc(Nc2ccncn2)c1=O is reported as 1% (enzyme activity; inhibitor; 1 µM).
For O=c1[nH]c2ccccc2n1C1CCN(Cc2ccc(-c3[nH]c4cc5ncnc5cc4nc3-c3ccccc3)cc2)CC1, the remaining signal was 109% (cell-free assay; 0.5 µM).
Cn1cncc1[C@@](O)(COc1ccc(C#N)cc1-c1ccc(OC(F)(F)F)cc1)c1ccc(C#N)cc1 gave a remaining binding of 100% (cell-free assay; competition with immobilised ligand; 1 µM).
With C#Cc1n[nH]c2c(-c3cn([C@@H](C)c4ccccc4)c(=O)[nH]c3=O)cc(F)cc12 the inhibition was 3% (enzyme activity; inhibitor; 0.1 µM).
For Cn1cc(-c2cc(F)cc(N3CCn4c(cc5c4CCCC5)C3=O)c2CO)cc(Nc2ccc(N3CCN(C4COC4)CC3)cn2)c1=O, the inhibition was 1% (enzyme activity; inhibitor; 0.1 µM).
CC(C)(C)c1cc(C=C(C#N)C#N)cc(Br)c1O has a remaining activity of 95.6% (enzyme activity; inhibitor; 0.5 µM).
For N#CC1(c2ccccn2)CCN(Cc2cc(C(=O)O)c(=O)n3ccccc23)CC1, the remaining binding was 85% (cell-free assay; competition with immobilised ligand; 1 µM).
C#Cc1n[nH]c2c(-c3cn(C(C)c4ccccn4)c(=O)[nH]c3=O)cc(F)cc12 (stereo not drawn) has an inhibition of 4.2% (enzyme activity; inhibitor; 1 µM).
